Compound activity as filed in PubChem.
An excerpt weighted towards active compounds, which were near 2.3% of everything screened.
ATG4B inh – ATG4B (human) cysteine protease inhibition; Q9Y4P1; inhibition, % at 8.33 µM; ATG4B cleavage of LC3-PLA2, NBD-HPC fluorescence, 1 h; 0.51% of 340,000 active; AID 504462; in the data active = inhibition above about 40%
Target sequence (Q9Y4P1 whole entry, looked up): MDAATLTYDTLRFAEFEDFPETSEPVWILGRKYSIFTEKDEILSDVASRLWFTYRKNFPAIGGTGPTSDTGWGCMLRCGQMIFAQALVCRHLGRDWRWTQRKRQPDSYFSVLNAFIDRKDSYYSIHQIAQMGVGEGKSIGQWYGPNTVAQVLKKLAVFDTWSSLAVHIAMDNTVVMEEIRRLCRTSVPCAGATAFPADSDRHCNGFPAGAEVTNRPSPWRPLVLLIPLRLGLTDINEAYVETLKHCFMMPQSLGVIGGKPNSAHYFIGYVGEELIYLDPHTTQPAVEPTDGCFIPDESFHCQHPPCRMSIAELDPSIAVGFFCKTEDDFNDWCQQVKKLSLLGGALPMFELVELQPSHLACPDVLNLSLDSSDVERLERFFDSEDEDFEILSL
SKN-1 block – blocks SKN-1 activity in C. elegans | inhibition, % at 21.8 µM | C. elegans VP596 Pgst-4::GFP/RFP ratio, acrylamide-induced, 24 h | AID 624304 | 0.49% of 360,000 active;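 active = interference check ratio from 0.5 to 1.5 plus GFP to RFP signal ratio inhibition reaching or exceeding a fixed threshold, cut at about 30% in these data, passing the limit was not always enough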
MT1-MMP act inh – blocks activation of human MT1-MMP. HT1080 RFP-PRO-GFP cells, GFP/RFP ratio fluorescence, overnight; percent of plate control window, DMSO zero. 0.061% of 360,000 active. P50281. GFP/RFP ratio change, % at 20 µM;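 active = GFP/RFP ratio change of at least 30% with cell ATP level not reduced by more than half and red fluorescence within 50% of control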
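Material – HT1080 RFP-PRO-GFP cells · Control set – DMSO wells and RFP-L50D-GFP cells · Incubation – overnight cell settling, then overnight compound exposure, 37 °C, 5% CO2 · Compound dosing – single-point 20 µM compound, 1% DMSO · Read-out – GFP/RFP fluorescence ratio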
MPTP inh – blocks calcium-induced mitochondrial swelling | isolated mouse mitochondria, Ca2+ swelling absorbance, 30 min | inhibition, % at 10 µM | 1.4% of 360,000 active | AID 602449;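 active = inhibition of 50% or more, scaled per plate between neutral and stimulator controls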;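 note: 0% = DMSO wells given calcium and 100% = 1 mM EGTA wells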
Rh123 counter – Rhodamine 123 counter-screen of mitochondrial pore hits; shares compounds with MPTP inh; isolated mitochondria, membrane potential, Rhodamine 123 fluorescence; inhibition, % at 10 µM; 78% of 5,000 active; in the data active = inhibition above about 22%;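 note: 0% = DMSO vehicle and 100% = positive control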
MPTP swell DR – dose response confirmation of mitochondrial permeability transition pore inhibitors; IC50, µM; AID 651561; 58% of 780 active; isolated mitochondria swelling, absorbance; shares compounds with MPTP inh; in the data active = IC50 below about 20 µM
MPTP cs DR – active in counter-screen for permeability transition pore inhibitors | shares compounds with MPTP inh | isolated mitochondria counterscreen, fluorescence read-out | IC50, µM | 49% of 780 active | AID 651564; in the data active = IC50 below about 80 µM
Starred values were filed as active, the others as inactive; i = inactive; . = no result shown; ! = a repeat was not active.

SMILES | ATG4B inh | SKN-1 block | MT1-MMP act inh | MPTP inh | Rh123 counter | others
O=C(Nc1ccc(Cl)c(Cl)c1)Oc1ccc(NC(=O)c2ccco2)cc1 | 3.2 | 7.3 | 0.5 | 102.5* | 77.3*
O=C(NCCSCc1ccco1)Nc1cccc(Cl)c1 | 27.2 | 5.1 | -2.6 | 79.4* | 79.1*
O=C(O)c1cccc(NC(=S)NC(NC(=O)c2ccco2)C(Cl)(Cl)Cl)c1 (stereo unspecified) | 2.2 | 7.5 | -10.6 | 0.2 | .
Fc1ccc(Nc2nc(NCc3ccco3)c3ccccc3n2)cc1 | 8.9 | 18.0 | -11.4 | 85.7* | 81.8*
COc1ccc(S(=O)(=O)N2CCCCC2c2cc(C(=O)Nc3ccc(OC)cc3C)no2)cc1 (stereo unspecified) | . | 1.6 | -1.5 | 0.2 | .
COc1ccccc1OCCNC(=O)c1ccc(Br)cc1 | -3.0 | -7.6 | 0.0 | -1.3 | .
CCC(=O)N1CCc2cc(S(=O)(=O)N(CC)c3cccc(C)c3)ccc21 | -1.4 | -2.5 | 2.8 | 1.7 | .
Cc1c(C(=O)NCc2ccc3c(c2)cc(C)n3C)cccc1[N+](=O)[O-] | -4.0 | 55.2 | 62.2 | -1.3 | .
Cc1ccc2[nH]c(=O)c(CNS(=O)(=O)c3ccccc3)c(-c3ccccc3)c2c1 | -8.6 | -1.9 | -4.1 | 2.8 | .
Cc1ccc(S(=O)(=O)Nc2cc(Cl)c(O)cc2C)cc1 | 16.5 | 5.5 | 4.4 | 64.8* | 13.5 | MPTP swell DR=15.1*;MPTP cs DR=23.3*
CC1(c2ccccc2Cl)NC(=O)N(CC(=O)Nc2ccc3c(c2)OCO3)C1=O (stereo unspecified) | 13.4 | 1.4 | -0.8 | -2.2 | .
O=C(CCN1C(=O)/C(=C\c2ccccc2)SC1=S)NNC(=O)c1cccnc1 | -7.8 | 3.0 | 4.4 | 80.5* | 70.0*
COC(=O)C(C)(C)c1cccnc1C#N | . | -15.6 | 5.1 | -2.2 | .
COc1ccc(NC(=S)NC(NC(=O)/C=C/c2ccccc2)C(Cl)(Cl)Cl)cc1 (stereo unspecified) | 28.0 | 3.9 | . | 95.5* | 65.0*
CC(C)Nc1ncnc2c1ncn2[C@H]1CN(Cc2cccs2)C[C@@H](CO)O1 | . | -1.6 | 6.9 | 0.0 | .
S=C(NCc1ccncc1)Nc1ccc(Cl)c(Cl)c1 | 16.8 | 9.1 | 3.9 | 88.4* | 92.5*
CCc1ccc(OCC(=O)Nc2ccc(-c3cc4ccccc4oc3=O)c(OC)c2)cc1 | -3.7 | 6.4 | -0.1 | 101.1* | 96.5*
Nc1ccc(-c2nc3cc(N)ccc3s2)cc1 | -4.5 | -5.3 | 3.3 | 0.4 | .
CC(=O)Nc1ccc(S(=O)(=O)Oc2cccc(N3C(=O)C4CC=CCC4C3=O)c2)cc1 (stereo unspecified) | -4.8 | 8.6 | -0.6 | 4.1 | .
CCCC(=O)c1c(C)c2ccccc2n1C | -8.7 | -4.5 | -0.4 | 0.3 | .
NC(=O)C1CCN(c2ncc(C(F)(F)F)cc2Cl)CC1 | 10.3 | 0.9 | 2.0 | -2.0 | .
O=C(COc1ccccc1)NCCc1cn2ccsc2n1 | -12.3 | -26.2 | -6.2 | -0.5 | .
Cc1[nH]c2ccccc2c1C1=CC(=O)C=CC1=O | -6.9 | 6.1 | 2.6 | 52.1* | 4.1
O=C(NCCc1ccccc1)Nc1cccc(Cl)c1 | 4.5 | 8.1 | 4.2 | 97.2* | 87.9*
COc1cc(C(=O)OCCCN=C2NS(=O)(=O)c3ccccc32)cc(OC)c1OC | -8.5 | 2.4 | -0.8 | 0.0 | .
SMILES | ATG4B inh | SKN-1 block | MT1-MMP act inh | MPTP inh | Rh123 counter | others
O=C(CSc1nc(Nc2ccccc2)nc(N2CCOCC2)n1)Nc1cccc([N+](=O)[O-])c1 | -6.0 | -7.0 | 0.3 | 7.0 | .
COC(=O)C[C@H]1C[C@H]2c3cc(NC(=O)Cc4ccncc4)ccc3O[C@H]2[C@@H](CO)O1 | . | -9.5 | 0.1 | -0.5 | .
CCCOc1ccc(Cn2cnc3ccccc32)cc1 | 2.6 | -24.1 | 9.1 | 89.0* | 76.8*
OCCN1CCN(C(=S)Nc2cccc(C(F)(F)F)c2)CC1 | -5.8 | 0.0 | 1.5 | 94.4*! | 82.1*
CCc1ccc(NC(=O)Nc2cccc(OC)c2)cc1 | -3.8 | 0.9 | 6.4 | 63.0* | 77.3*
CCCC(=O)NCCc1cc2cc(C)c(C)cc2[nH]c1=O | 0.2 | 2.3 | 6.1 | -0.7 | .
CC(=O)CCC(=O)N1CCCC(N2CCN(c3cccc(Cl)c3)CC2)C1 (stereo unspecified) | -2.5 | 6.7 | -0.6 | 0.8 | .
COc1ccc(C(=O)Nc2cccc([N+](=O)[O-])c2)cc1Br | -10.4 | -7.2 | -5.3 | 1.8 | .
CCCc1nc(SCC(=O)N2CCC(C)CC2)c2c(=O)n(C)c(=O)n(C)c2n1 | 28.7 | 18.2 | 7.4 | 1.3 | .
COC(=O)C1=C(C)N(Cc2ccccc2)C(=NCc2cccc(Cl)c2)N[C@H]1c1cccc(F)c1 | -2.0 | -7.4 | -10.5 | 85.7* | -9.5
CCOC(=O)c1sc(NC(=O)Nc2cccc(Cl)c2)cc1C | 30.2 | 12.9 | -14.1 | 79.1* | 49.2*
Cc1ccc(O)c(CNc2cnc3ccccc3c2)c1 | -5.9 | 5.5 | 7.2 | 1.9 | .
CCC(C)c1ccc(OCC(=O)Nc2cccc(C(=O)Nc3ccc(C(=O)O)cc3)c2)cc1 (stereo unspecified) | -8.6 | 1.3 | 3.0 | -1.2 | .
CC1(C)C(=O)Nc2ccccc2N1C(=O)CSc1nc(-c2ccccc2)cs1 | 10.8 | 15.1 | -1.9 | 98.2* | 69.9*
O=C(CNS(=O)(=O)c1cccc2nsnc12)NCc1ccc(Cl)cc1 | -10.7 | -5.9 | -1.6 | 0.6 | .
Cc1ccc(CSCCC(=O)NCCC2=CCCCC2)cc1 | 16.0 | 2.4 | 1.6 | 1.9 | .
O=C(CCc1ccccc1)NC(NC(=S)Nc1ccc(Cl)cc1)C(Cl)(Cl)Cl (stereo unspecified) | 0.1 | 25.4 | -1.9 | 93.9* | 82.4*
CCOC(=O)c1ccc(NC(=O)Nc2nc3ccccc3s2)cc1 | . | 2.6 | -0.1 | 83.3* | 91.4*
O=C1c2ccccc2C(=O)N1c1ccc(Cc2ccncc2)cc1 | 33.1 | 9.4 | 2.4 | 54.0* | 15.6 | MPTP swell DR=i;MPTP cs DR=27.2*
Cc1cc(NC(=O)Nc2cccc(C(F)(F)F)c2)n(C)n1 | -4.5 | 12.8 | 3.6 | 72.5* | 77.0*
COc1ccccc1NS(=O)(=O)c1cc(C(=O)NCCC(C)C)ccc1F | -6.0 | 18.0 | 0.9 | -2.1 | .
Cc1cccc(C2(c3cccc(C)c3)CC2C(=O)Nc2ccc([N+](=O)[O-])cc2O)c1 (stereo unspecified) | 25.3 | 6.7 | -14.1 | 96.3* | 67.6*
Cc1cccc(C)c1NC(=O)CN(C)CC(=O)N1CC(=O)Nc2ccccc21 | 1.3 | 3.3 | 0.2 | -2.5 | .
